These results are taken from ChEMBL document CHEMBL1121793, “Biological effects of modified colchicines. Improved preparation of 2-demethylcolchicine, 3-demethylcolchicine, and (+)-colchicine and reassignment of the position of the double bond in dehydro-7-deacetamidocolchicines” (J Med Chem, 1981).

Data set [1] is described as follows: (§1) Toxicity found after a single im injection. The total number of deaths were counted after 7 days and LD50 was determined by probit analysis. The data set is classed as organism-based. As to conditions: mouse, in vivo, read-out: Toxicity. The essentials: (§2)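 NIH general purpose mice (ca. 20 g), ten per dose level, usually ≥5 dose levels; single im injection in Emulphor EL-620 mixture, vehicle-only group of ten as control. Survivors counted at day 7; LD50 with 95% confidence interval by probit analysis, converted to μmol/kg.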

For data set [2], the species on record is Mus musculus. In words: Dose of compound which caused an average weight loss >3g in a set of mice or the death of one or more of the mice in the set in the P388 NCI screen. The data set is classed as functional. In a few lines:
(§3)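 P388 leukemia-bearing mice, 20–22 g; one im injection daily for 9 days, compound in hydroxypropylcellulose suspension or aqueous solution. Toxic dose = lowest dose level at which ≥1 mouse died on or by day 5, or group mean weight loss >3 g; converted to μmol/kg.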

The subject of data set [3] is P388. In words: The compound was tested for its potency against lymphocytic leukemia P388 screen in mice. The data set is classed as functional, Mus musculus.
Data set [4] relates to P388. As to conditions: Mus musculus.
Data set [5] relates to Mus musculus. Put plainly: Toxicity found after a single im injection. The total number of deaths were counted after 7 days and LD50 was determined by probit analysis; 82.9-163.4. The data set is classed as functional. In a few lines: as §2
The species named for data set [6] is Mus musculus. Put plainly: Dose of compound which caused an average weight loss >3g in a set of mice or the death of one or more of the mice in the set in the P388 NCI screen. Type of data set: functional. The essentials:
as §3

Data set [7] relates to Mus musculus. Put plainly: Toxicity found after a single im injection. The total number of deaths were counted after 7 days and LD50 was determined by probit analysis; 2.4-5.1. The data set is classed as functional. In a few lines: as §2
Data set [8] deals with Mus musculus. In words: Toxicity found after a single im injection. The total number of deaths were counted after 7 days and LD50 was determined by probit analysis; 6.4-11.8. Type of data set: functional. In a few lines:
as §2

Data set [9] relates to Mus musculus. In words: Toxicity found after a single im injection. The total number of deaths were counted after 7 days and LD50 was determined by probit analysis; 2.5-4.0. Type of data set: functional. In a few lines: as §2
In data set [10] the test system is Mus musculus. Described as §1. The data set is classed as functional. In a few lines: as §2
The subject of data set [11] is Mus musculus. In words: Toxicity found after a single im injection. The total number of deaths were counted after 7 days and LD50 was determined by probit analysis; 28.6-63.9. The data set is classed as functional. The essentials:
as §2

Data set [12] has as its system P388. In words: The compound was tested for its potency against lymphocytic leukemia P388 screen in mice; Inactive. The data set is classed as functional, cell-based. As to conditions: Mus musculus.
For data set [13], the system named is Mus musculus. In words: Toxicity found after a single im injection. The total number of deaths were counted after 7 days and LD50 was determined by probit analysis; 101.5-317.8. Type of data set: functional. The essentials:
as §2

Data set [14] relates to Mus musculus. Put plainly: Toxicity found after a single im injection. The total number of deaths were counted after 7 days and LD50 was determined by probit analysis; 0.9-1.3. The data set is classed as functional. In a few lines:
as §2

Activity calls are given as the source filed them. The calls are words filed in the database; no cut-off is given here.

As for `COc1cc2c(c(OC)c1OC)-c1ccc(OC)c(=O)cc1[C@@H](N(C)C)CC2`, the LD50 at 168 h in data set [1] stood at 520 µmol/kg. This molecule showed a Toxicity in the data set filed under Mus musculus [2] of 51.9 µM/kg. In the data set on P388 [3], this molecule yielded a Potency of 68 µM/kg.
For `COc1cc2c(c(OC)c1OC)-c1ccc(=O)c(OC)cc1[C@@H](NC(=O)C(F)(F)F)CC2`, in the data set with P388 [4], the Potency entry was “inactive”.
For `COc1cc2c(c(OC)c1OC)-c1ccc(OC)c(=O)cc1[C@H](NC(C)=O)CC2`, the Toxicity with Mus musculus [5] is 122.6 µM/kg.
Take `COc1c(O[C@H]2O[C@H](CO)[C@@H](O)[C@H](O)[C@H]2O)cc2c(c1OC)-c1ccc(OC)c(=O)cc1C(NC(C)=O)CC2` (some centres not stated): the Potency result in the data set on P388 [4] is “inactive”.
On to `CN[C@H]1CCc2cc(OC)c(OC)c(OC)c2-c2ccc(=O)c(O)cc21`, for which the Potency result with P388 [4] is “inactive”.
For the molecule `CN[C@H]1CCc2cc(OC)c(OC)c(OC)c2-c2ccc(OC)c(=O)cc21` [DEMECOLCINE], the Toxicity in the data set listed under Mus musculus [6] stood at 21.6 µM/kg. Further, the Potency with P388 [3] worked out at 10.8 µM/kg.
Take `COc1cc2c(c(OC)c1OC)-c1ccc(OC)c(=O)cc1[C@@H](N(C)C(C)=O)CC2`: the Toxicity in the data set on Mus musculus [7] stood at 3.6 µM/kg; in the data set filed under Mus musculus [6], 3 µM/kg. Also, the Potency with P388 [3] was determined as 0.4 µM/kg.
In the case of `COc1cc2c(c(OC)c1OC)-c1ccc(=O)c(OC)cc1[C@@H](N(C)C=O)CC2`, the Potency result with P388 [4] is “inactive”.
In the case of `COc1cc2c(c(OC)c1OC)-c1ccc(OC)c(=O)cc1[C@@H](N(C)C(=O)C(F)(F)F)CC2`, the Toxicity in the data set on Mus musculus [8] was found to be 8.8 µM/kg; in the data set listed under Mus musculus [6], 5.4 µM/kg. This molecule had a Potency in the data set with P388 [3] of 1.5 µM/kg.
Turning to `COc1cc2c(c(OC)c1OC)-c1ccc(OC)c(=O)cc1[C@@H](NC(C)=O)CC2` [COLCHICINE], the Toxicity in the data set on Mus musculus [9] worked out at 3 µM/kg; in the data set listed under Mus musculus [6] it was 2.5 µM/kg. For the same molecule, the Potency in the data set with P388 [3] was found to be 0.4 µM/kg.
Consider `COC1=CC=C2C(=C(NC(C)=O)CCc3cc(OC)c(OC)c(OC)c32)CC1=O`, for which the Potency result in the data set on P388 [4] is “inactive”.
Regarding `COc1cc2c(c(OC)c1OC)-c1ccc(=O)c(OC)cc1[C@@H](N(C)C(C)=O)CC2`, the Potency entry in the data set on P388 [4] is “inactive”.
In the data set listed under Mus musculus [6], `COc1cc2c(c(OC)c1OC)-c1ccc(OC)c(=O)cc1C(=O)CC2` yielded a Toxicity of 28.1 µM/kg. Further, the Potency in the data set on P388 [3] came to 9.6 µM/kg.
On to `COc1cc2c(c(O)c1OC)-c1ccc(OC)c(=O)cc1[C@@H](NC(C)=O)CC2`, for which the Toxicity was over 520 µM/kg with Mus musculus [10] and 103.9 µM/kg in the data set filed under Mus musculus [6]. For the same molecule, the Potency with P388 [3] came to 86 µM/kg.
Take `COc1cc2c(c(OC)c1O)-c1ccc(OC)c(=O)cc1[C@@H](NC(C)=O)CC2` [2-DESMETHYLCOLCHICIN]: the figures for the Toxicity in the data set with Mus musculus [11] and in the data set filed under Mus musculus [6] were 42.9 µM/kg and 51.9 µM/kg, respectively. Further, in the data set with P388 [3], the Potency stood at 13.8 µM/kg.
For `COc1cc2c(c(OC)c1OC)-c1ccc(=O)c(OC)cc1CC=C2`, the Potency entry in the data set with P388 [12] was “inactive”.
`COc1cc2c(c(OC)c1OC)-c1ccc(OC)c(=O)cc1CC=C2`: the LD50 at 168 h in data set [1] is about 300 µmol/kg. The Toxicity in the data set filed under Mus musculus [2] came out at 29.4 µM/kg. In addition, the Potency with P388 [3] was 15.9 µM/kg.
For `COc1cc2c(c(OC)c1OC)-c1ccc(OC)c(=O)cc1[C@@H](N(C)Cc1ccccc1O)CC2` [SPECIOSINE], in that order: 296 µmol/kg, 83.9 µM/kg and 22 µM/kg.
On to `COc1cc2c(c(O)c1OC)-c1ccc(SC)c(=O)cc1[C@@H](NC(C)=O)CC2`, for which, in the data set with P388 [4], the Potency result was “inactive”.
`COc1cc2c(c(OC)c1OC)-c1ccc(OC)c(=O)cc1[C@@H](N(C)C=O)CC2`: the Toxicity was 179.7 µM/kg in the data set on Mus musculus [13] and 6.3 µM/kg in the data set listed under Mus musculus [6]. This molecule came in with a Potency with P388 [3] of 1.7 µM/kg.
`COc1cc2c(c(OC(C)=O)c1OC)-c1ccc(OC)c(=O)cc1[C@@H](NC(C)=O)CC2`: the values for the Toxicity with Mus musculus [10] and in the data set filed under Mus musculus [6] were 205.9 µM/kg and 46.8 µM/kg, respectively. The Potency result in the data set with P388 [4] is “inactive”.
Take `COc1cc2c(c(OC)c1OC)-c1ccc(OC)c(=O)cc1[C@@H](NC(=O)C(F)(F)F)CC2`: the Toxicity with Mus musculus [14] is 1.1 µM/kg; in the data set listed under Mus musculus [6] it was 0.9 µM/kg. This molecule registered a Potency with P388 [3] of 0.4 µM/kg.
For the molecule `COc1cc2c(c(OC)c1OC)-c1ccc(=O)c(OC)cc1[C@@H](N(C)C)CC2`, in the data set with P388 [12], the Potency result was “inactive”.
